Measured values: ChEMBL document CHEMBL3244267, “Antineoplastic properties of arylsulfonylhdrazones of 3-formylpyridazine 2-oxide and 4-formylpyrimidine 3-oxide” (J Med Chem, 1978)
Activity calls are given as the source filed them. No cut-off for these calls is given here.

Tests used:
L1210 [1] = assay: Antitumor activity against mouse L1210 cells allografted in […] mouse assessed as increase in average survival time at 60 to 100 mg/kg, ip qd for 6 consecutive days starting 24 hrs post implantation relative to control
Sarcoma-180 [2] = assay: Antitumor activity against mouse Sarcoma 180 cells allografted in CD-1 mouse assessed as mouse survival at 40 mg/kg, ip qd for 6 consecutive days starting 24 hrs post implantation measured after 50 days relative to control; type: functional; settings: Sarcoma-180, ip, route intraperitoneal
Procedure, shortened: (§1)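 Female CD-1 mice carrying Sarcoma 180 ascites cells from 7-day donor tumors. Given intraperitoneal doses daily for six consecutive days beginning 24 h after implantation; groups of 10 mice, 5 for some. Read-out is the percentage of mice in each group alive more than 50 days.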

Sarcoma-180 [3] = assay: Antitumor activity against mouse Sarcoma 180 cells allografted in CD-1 mouse assessed as increase in average survival time at 80 mg/kg, ip qd for 6 consecutive days starting 24 hrs post implantation measured relative to control; type: functional; settings: route intraperitoneal
Procedure, shortened: (§2)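 Sarcoma 180 ascites cells propagated in female CD-1 mice; implanted from donors carrying 7-day tumors. Dosed intraperitoneally once daily for six days starting 24 h post-implant; 10 mice per group, 5 for some groups. %T/C = average survival time (treated/control) × 100; mice surviving more than 50 days counted as 50 days. Body-weight change over the therapy period also recorded.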

Sarcoma-180 [4] = assay: Antitumor activity against mouse Sarcoma 180 cells allografted in CD-1 mouse assessed as increase in average survival time at 40 mg/kg, ip qd for 6 consecutive days starting 24 hrs post implantation measured relative to control; type: functional; settings: route intraperitoneal
Procedure, shortened: as §2

Sarcoma-180 [5] = assay: Antitumor activity against mouse Sarcoma 180 cells allografted in CD-1 mouse assessed as mouse survival at 60 mg/kg, ip qd for 6 consecutive days starting 24 hrs post implantation measured after 50 days relative to control; type: functional; settings: Sarcoma-180, ip, route intraperitoneal
Procedure, shortened: as §1

Sarcoma-180 [6] = assay: Antitumor activity against mouse Sarcoma 180 cells allografted in CD-1 mouse assessed as increase in average survival time at 80 mg/kg, ip qd for 6 consecutive days starting 24 hrs post implantation measured relative to control
Mus musculus [7] = assay: Toxicity in mouse Sarcoma 180 cells allografted CD-1 mouse assessed as change in body weight at 40 mg/kg, ip qd for 6 consecutive days starting 24 hrs post implantation (reference value: +13.5 %); type: organism-based; parameters: dose 40 mg/kg, route intraperitoneal; settings: in vivo
Mus musculus [8] = assay: Toxicity in mouse Sarcoma 180 cells allografted CD-1 mouse assessed as change in body weight at 60 mg/kg, ip qd for 6 consecutive days starting 24 hrs post implantation (reference value: +13.5 %); type: organism-based; parameters: dose 60 mg/kg, route intraperitoneal; settings: in vivo
Mus musculus [9] = assay: Toxicity in mouse Sarcoma 180 cells allografted CD-1 mouse assessed as change in body weight at 80 mg/kg, ip qd for 6 consecutive days starting 24 hrs post implantation (reference value: +13.5 %); type: organism-based; parameters: dose 80 mg/kg, route intraperitoneal; settings: in vivo
Sarcoma-180 [10] = assay: Antitumor activity against mouse Sarcoma 180 cells allografted in CD-1 mouse assessed as mouse survival at 80 mg/kg, ip qd for 6 consecutive days starting 24 hrs post implantation measured after 50 days relative to control; type: functional; settings: Sarcoma-180, ip, route intraperitoneal
Procedure, shortened: as §1

Sarcoma-180 [11] = assay: Antitumor activity against mouse Sarcoma 180 cells allografted in CD-1 mouse assessed as increase in average survival time at 60 mg/kg, ip qd for 6 consecutive days starting 24 hrs post implantation measured relative to control; type: functional; settings: route intraperitoneal
Procedure, shortened: as §2

L1210 [12] = assay: Antitumor activity against mouse L1210 cells allografted in CDF-1 mouse assessed as increase in average survival time at 60 to 100 mg/kg, ip qd for 6 consecutive days starting 24 hrs post implantation relative to control; settings: dose mg/kg 60-100; route intraperitoneal

Compound | Activity (L1210 [1]) | survival at 40 mg/kg (Sarcoma-180 [2]) [%] | T/C (Sarcoma-180 [3]) [%] | T/C (Sarcoma-180 [4]) [%] | survival at 60 mg/kg (Sarcoma-180 [5]) [%] | Activity (Sarcoma-180 [6]) | Activity (Mus musculus [7]) [%] | Activity (Mus musculus [8]) [%] | Activity (Mus musculus [9]) [%] | survival at 80 mg/kg (Sarcoma-180 [10]) [%] | T/C (Sarcoma-180 [11]) [%] | T/C (L1210 [12]) [%]
COc1ccc(S(=O)(=O)N/N=C/c2ccnc[n+]2[O-])cc1 | inactive | 0 | 94 | 96 | 0 | inactive | 20.3 | 10.8 | 13.9 | 0 | 100 | –
COc1ccc(S(=O)(=O)N/N=C/c2cccc[n+]2[O-])cc1 | – | – | – | – | – | – | – | – | – | – | – | 234
Cc1ccc(S(=O)(=O)N/N=C/c2cccc[n+]2[O-])cc1 | – | – | – | – | – | – | – | – | – | – | – | 170
Cc1ccc(S(=O)(=O)N/N=C/c2cccn[n+]2[O-])cc1 | inactive | 10 | 315 | 164 | 20 | – | -0.2 | -3.2 | -4.9 | 60 | 254 | –
O=S(=O)(N/N=C/c1ccnc[n+]1[O-])c1ccccc1 | inactive | 0 | 112 | 89 | 0 | inactive | 16.3 | 11.2 | 9.6 | 0 | 97 | –
O=S(=O)(N/N=C/c1cccc[n+]1[O-])c1ccccc1 | – | 20 | – | 235 | – | – | -2.6 | – | – | – | – | 126
Cc1ccc(S(=O)(=O)N/N=C/c2ccnc[n+]2[O-])cc1 | inactive | 0 | 103 | 115 | 0 | inactive | 19.6 | 16.5 | 15.2 | 0 | 100 | –
COc1ccc(S(=O)(=O)N/N=C/c2cccn[n+]2[O-])cc1 | inactive | 10 | 193 | 231 | 20 | – | -1.6 | -3.2 | -4.3 | 0 | 218 | –
O=S(=O)(N/N=C/c1cccn[n+]1[O-])c1ccccc1 | inactive | 10 | 274 | 194 | 10 | – | -2.9 | -3.8 | -3.5 | 40 | 230 | –
